# Bioassay records as filed in PubChem BioAssay.
# Scp-1 inhibitor = inhibitors of human Scp-1 phosphatase. Recombinant Scp1, phosphopeptide, malachite green phosphate absorbance. inhibition, % at 20 µM. actives 0.88% (n = 340,000). AID 493091;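 active = inhibition above about 50% at 20 µM, limit read from the data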;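 note: plate controls were DMSO wells with enzyme for no effect and wells lacking enzyme for full effect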
#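 System: truncated SCP-1 phosphatase (76-261aa); medium: Tris acetate buffer pH 5.5 with MgCl2 and Tween-20; incubation: 45 min room-temperature reaction, 5 min colour, 30 min stabiliser; compound: single 20 µM dose, 1% DMSO; reagent: Phosphorylated 17-residue peptide substrate; read-out: % inhibition at 20 µM; technique: colorimetric free-phosphate detection, absorbance 630 nm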
# LMPTP block = blocks human LMPTP phosphatase. P24666. recombinant LMPTP-A, OMFP fluorogenic substrate, fluorescence intensity. inhibition, % at 20 µM. actives 0.22% (n = 360,000). AID 651560;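 active = compounds that cut the enzyme signal by at least half of the control window in the single-dose screen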;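 note: plate controls were DMSO wells with enzyme plus substrate for no effect and substrate without enzyme for full effect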
# Target sequence (P24666 whole entry, looked up): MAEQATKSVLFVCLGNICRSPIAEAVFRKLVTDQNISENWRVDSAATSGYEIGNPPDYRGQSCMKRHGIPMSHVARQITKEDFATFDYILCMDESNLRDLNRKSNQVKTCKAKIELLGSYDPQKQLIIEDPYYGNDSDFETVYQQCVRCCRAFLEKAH
#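 Material: LMPTP-A; amount: 0.625 nM enzyme; doses: single 20 µM dose; times: reaction 50 min, room temperature, dark; technique: fluorescence intensity of OMFP turnover product; benchmarks: no-enzyme and uninhibited controls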
# Rpn11 inh = blocks the human proteasome subunit Rpn11; O00487; human 26S proteasome, Ub4-pepOG fluorescence polarization; 20S core pre-blocked with epoxomicin; inhibition, % at 20 µM; actives 0.59% (n = 360,000); AID 588493;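 active = inhibition at 20 µM, scaled to each plate's controls, above about 33%, limit read from the data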
# DNMT1 inh = DNMT1 (human) enzyme inhibition; DNMT1 molecular beacon, Hinp1I cleavage, fluorescence; AID 588458; actives 0.83% (n = 360,000); P26358; inhibition (reported as % activation of signal), % at 10 µM; in the data active = inhibition above about 50%
# STEP inh = inhibitors of human striatal-enriched phosphatase STEP. recombinant STEP, OMFP fluorogenic substrate, fluorescence. inhibition, % at 20 µM. actives 0.25% (n = 360,000). AID 588621;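 active = inhibition at 20 µM, scaled per plate between control wells, above about 37%, limit read from the data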;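 note: 0% = DMSO with enzyme and substrate and 100% = substrate only without enzyme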
# Target sequence (P54829 whole entry, looked up): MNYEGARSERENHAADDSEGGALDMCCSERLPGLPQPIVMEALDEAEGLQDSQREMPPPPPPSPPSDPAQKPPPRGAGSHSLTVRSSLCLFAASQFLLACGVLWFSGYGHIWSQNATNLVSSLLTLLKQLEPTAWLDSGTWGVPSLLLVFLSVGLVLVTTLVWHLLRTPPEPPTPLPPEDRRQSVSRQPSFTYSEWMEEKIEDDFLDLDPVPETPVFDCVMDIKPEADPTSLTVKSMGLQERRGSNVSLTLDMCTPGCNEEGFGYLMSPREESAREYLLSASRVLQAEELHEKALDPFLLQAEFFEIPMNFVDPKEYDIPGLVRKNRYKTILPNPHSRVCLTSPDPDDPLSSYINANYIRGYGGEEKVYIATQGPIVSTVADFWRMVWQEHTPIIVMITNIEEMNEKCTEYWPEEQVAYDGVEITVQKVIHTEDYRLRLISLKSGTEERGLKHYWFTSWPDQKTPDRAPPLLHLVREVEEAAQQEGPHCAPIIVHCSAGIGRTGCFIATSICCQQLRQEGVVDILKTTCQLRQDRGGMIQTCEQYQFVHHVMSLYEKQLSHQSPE
#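 Measure: Control-normalized % inhibition with plate pattern correction | Test system: STEP phosphatase, cell-free reaction | Medium: pH 6.0 Bis-Tris with DTT and Tween 20 | Technique: Fluorescence, 480/540 nm | Times: Reaction 20 min, ambient temperature | Doses: Single compound dose of 20 µM, 1% DMSO final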
# Rpn11 confirm = Rpn11 inhibition confirmation, single concentration. shares compounds with Rpn11 inh. purified human 26S proteasome, Ub4-pepOG fluorescence polarization; proteasome pretreated with epoxomicin. inhibition, % at 20 µM. actives 29% (n = 1,900)
# MMP-2 inh = counter-screen for RPN11 inhibitors: inhibition of human MMP-2 | shares compounds with Rpn11 inh | actives 4% (n = 1,900) | inhibition, % at 20 µM | recombinant MMP-2, FRET peptide cleavage fluorescence | AID 602330;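 note: human MMP-2 activated beforehand with APMA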
# Thrombin inh = thrombin (bovine) inhibition counter-screen; bovine thrombin cleavage of Ub4-pepOG, fluorescence polarization; shares compounds with Rpn11 inh; actives 13% (n = 1,900); inhibition, % at 20 µM;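 active = mean inhibition at least 40% at 20 µM, or signal 3 deviations below plate average, so some actives read negative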;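 note: plate controls were thrombin with DMSO for no effect and buffer wells lacking thrombin for full effect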
# Numbers without * were called inactive; / = not tested or not shown; + = active, no number. The list is not random: actives were taken first. Their share in the collection is about 2%. Cut-off read from the data, not from the text of the source, unless noted: active = inhibition above about 40%; inactive = the rest.
SMILES,Scp-1 inhibitor,LMPTP block,Rpn11 inh,DNMT1 inh,STEP inh,Rpn11 confirm,MMP-2 inh,Thrombin inh
O=C(CSc1nc2cc(Cl)ccc2s1)c1cc2ccccc2o1,-11.0,3.9,55.3*,-6.4,1.9,45.4*,31.3,13.9
Cc1ccc2nc(SCC(=O)c3c(N)n(C)c(=O)n(C)c3=O)[nH]c2c1,3.6,1.7,43.6*,-2.1,1.6,5.1,-39.4,-1.5
COC(=O)C1=C(C)N(Cc2ccccc2)C(=NCCc2cccnc2)N[C@H]1c1ccccc1,6.1,-1.3,-1.2,2.8,-2.2,/,/,/
CC(=O)Nc1ccc(CNc2nc(NC(C)C)nc3ccsc23)cc1,/,49.1,5.1,-1.3,0.8,/,/,/
O=c1[nH]c2cc(O)ccc2c2ccccc12,/,-0.6,-3.2,1.1,-2.0,/,/,/
C(=C\c1ccco1)/C1=NN(c2ccccc2)C(c2ccco2)C1 (stereo unspecified),-15.6,3.2,72.0*,24.9,0.2,70.2*,6.6,54.7*
CCOc1ccc(C2NC(=O)C(C#N)=C(S)N2c2ccc(C)cc2)cc1OC (stereo unspecified),-2.2,-1.4,70.1*,-7.2,2.6,5.3,23.1,-3.2
O=C(NCCCN1CCCCCC1)c1cc2c(=O)oc3ccccc3c2s1,-3.8,26.7,63.8*,27.5,0.6,0.9,16.4,-6.0
O=C(O)COc1ccccc1/C=C1\SC(=S)N(NC(=O)c2ccccc2O)C1=O,-3.5,0.9,40.7*,8.1,1.3,58.4*,-9.0,53.8*
Cn1ncc(Cl)c1C(=O)NCC1CCCO1 (stereo unspecified),1.0,0.1,-5.4,-0.7,0.8,/,/,/
CCOC(=O)c1cnc2c(cnn2C)c1NCCCn1ccnc1,-1.0,1.2,-1.5,1.0,-1.7,/,/,/
COc1ccc(-c2cc(C(=O)Nc3c(C)n(C)n(-c4ccccc4)c3=O)c3ccccc3n2)cc1,3.7,0.7,-2.5,0.8,-0.2,/,/,/
COc1cc(/C=C2/C(=O)NN(c3ccc(Cl)cc3)C2=O)cc(Br)c1O,35.0,65.3*,68.2*,47.8,83.2*,193.5*,35.6,79.4*
O=S(=O)(Nc1ccon1)c1ccc(Br)s1,-2.0,-1.7,51.9*,5.4,0.0,13.2,-27.5,1.6
Cc1noc(NS(=O)(=O)c2ccc(N/C=C\C(=O)c3ccc(Br)cc3)cc2)c1C,-7.0,0.7,-6.5,-3.3,4.0,/,/,/
CC(C)(C)Cc1c(-c2cccc(Cl)c2)nc2ccc(Cl)cn12,/,-0.6,43.2*,27.4,3.3,-6.0,52.1*,2.5
COc1cc2c(c(OC)c1O)C(=O)CO2,2.0,1.8,-3.9,-0.4,4.0,/,/,/
COc1ccccc1Cc1c(-c2ccc(C)cc2)nc2ccc(Br)cn12,/,0.5,48.4*,18.5,-1.2,6.6,-37.2,0.5
CC(=O)c1ccc(N2CCN(C(=O)Cc3cccs3)CC2)cc1,-6.1,-0.5,62.2*,0.7,-3.8,-10.3,50.0*,-6.9
COc1cc(SC#N)ccc1N=Cc1c(C)[nH]n(-c2ccc(Cl)cc2)c1=O,-15.0,2.2,140.6*,-25.1,0.9,7.0,3.3,5.8
C=CCn1c(N)c(C(=O)NCC2CCCO2)c2nc3ccccc3nc21 (stereo unspecified),-13.5,3.9,42.8*,8.6,0.0,-7.0,-35.6,-22.4
Cc1nc(NC(=O)c2ccccc2)sc1-c1csc(NCCc2ccccc2)n1,1.0,1.4,43.7*,-13.4,0.2,-3.7,6.6,-15.5
O=C1NC(=O)/C(=C/c2ccco2)N1,-6.5,-0.9,-2.0,4.9,-1.6,/,/,/
O=C1c2cccc(NCCCNCCO)c2C(=O)c2cccc(NCCCNCCO)c21,-5.3,9.9,42.5*,-100.5,13.1,21.4,37.9,-43.5
Cc1cc(C)nc(SCC(=O)Nc2ccccc2[N+](=O)[O-])n1,-2.0,0.0,-3.3,1.4,-3.9,/,/,/
SMILES,Scp-1 inhibitor,LMPTP block,Rpn11 inh,DNMT1 inh,STEP inh,Rpn11 confirm,MMP-2 inh,Thrombin inh
CCCCc1ccc(-c2csc(/C(C#N)=C/c3ccc(C)o3)n2)cc1,-11.3,1.7,67.1*,16.0,3.5,-10.0,-27.1,-21.1
CSc1ccccc1C(=O)OCC(=O)NC1CC1,/,4.4,0.9,0.7,-3.3,/,/,/
COc1ccc2c(c1)CCc1sc(NC(=O)c3ccco3)nc1-2,-12.2,2.7,-7.3,-18.6,-0.1,/,/,/
CC(=O)C(Cc1ccccc1)NC(=O)COC(=O)c1cc(S(=O)(=O)N2CCOCC2)ccc1F (stereo unspecified),/,-0.8,2.3,0.1,-2.3,/,/,/
COc1ccc(-n2nc3c(N4CCC(C(=O)NCc5cccc(C)c5)CC4)nnc(C)c3c2C)cc1,18.3,13.7,71.4*,-3.6,3.8,55.0*,-22.1,22.1
O=C(O)C1=C[C@@H](c2ccccc2)C[C@@H](OCc2ccc(CO)cc2)O1,-0.3,-0.7,0.2,0.6,-1.4,/,/,/
CC(C)N1CCc2c(sc(NC(=O)c3ccc(S(=O)(=O)N4CCc5ccccc54)cc3)c2C(N)=O)C1,-3.0,4.4,/,-11.7,8.5,/,/,/
Cc1oc(/N=C/c2ccccc2)c(C#N)c1C,4.5,0.5,16.6,0.0,-2.2,/,/,/
NC(Cc1ccc(Cl)cc1)c1csc(Nc2ccc(-c3ccccc3)nn2)n1 (stereo unspecified),/,2.4,1.4,12.7,9.8,/,/,/
Cc1ccc(N(C)S(=O)(=O)c2cccc(C(=O)N3CCN(Cc4ccccc4)CC3)c2)cc1,3.2,1.3,-9.7,0.1,-1.0,/,/,/
Cc1ccc(-n2nc3c(N4CCC(C(=O)N5CCN(C)CC5)CC4)nnc(C)c3c2C)cc1,-3.1,5.0,41.0*,-1.8,-3.5,23.9,-4.7,19.7
CCOC(=O)C1CCN(C(=O)Nc2ccc3c(c2)nc(C)n3C)CC1,-1.4,0.9,-1.4,0.7,0.2,/,/,/
COc1cc(/C=C2/SC(=Nc3ccc(O)cc3)NC2=O)cc(OC)c1O,2.0,0.7,59.0*,-2.2,-0.8,0.8,-23.6,7.0
C=C(C)CN(CC)c1nc(N)c2c(N)nc3c(c2c1C#N)CC(=O)N3C12CC3CC(CC(C3)C1)C2,7.6,9.7,3.0,-19.2,12.8,/,/,/
